System: Fibroblast
Test: Multiplex assay against human fibroblast
Type: toxicity, cell-based
Summary of the method: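 Live cells were stained at seeding with Hoechst33342, BioTracker Green Microtubule Cytoskeleton Dye, MitoTracker Red and Annexin V Alexa Fluor 680, then imaged on a CQ1 microscope at 37°C and 5% CO2 after compound addition. CellPathfinder machine-learning gating split cells into Hoechst high-intensity objects or normal cells. Normal cells were split into healthy, pyknosed or fragmented nuclei, and pyknosed cells into mitotic or apoptotic. Tubulin, mitochondrial-mass and membrane-permeability phenotypes are per cents of healthy-nucleus cells.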

[1] = 12 h, 1 µM, compound concentration 1 uM, replicate 1
[2] = 12 h, 1 µM, compound concentration 1 uM, replicate 2
[3] = 12 h, 10 µM, compound concentration 10 uM, replicate 1
[4] = 12 h, 10 µM, compound concentration 10 uM, replicate 2
[5] = 24 h, 1 µM, compound concentration 1 uM, replicate 1
[6] = 24 h, 1 µM, compound concentration 1 uM, replicate 2
[7] = 24 h, 10 µM, compound concentration 10 uM, replicate 1
[8] = 24 h, 10 µM, compound concentration 10 uM, replicate 2
[9] = 48 h, 1 µM, compound concentration 1 uM, replicate 1
[10] = 48 h, 1 µM, compound concentration 1 uM, replicate 2
[11] = 48 h, 10 µM, compound concentration 10 uM, replicate 1
[12] = 48 h, 10 µM, compound concentration 10 uM, replicate 2

CCCOc1ccc2[nH]cc(C3=CCNCC3)c2n1.Cl
Population Apoptotic (%) [1]: 42%
Population Fragmented Nuclei (%) [1]: 13%
Population Healthy Nuclei (%) [1]: 71%
Population Hoechst High Intensity Objects (%) [1]: 2%
Population Membrane Permeable-Phenotype (%) [1]: 0%
Population Mitochondria Different-Phenotype (%) [1]: 6%
Population Mitotic Cells (%) [1]: 57%
Population Normal (%) [1]: 97%
Population Pyknosed Nuclei (%) [1]: 15%
Population Tubulin-Different-Phenotype (%) [1]: 27%
Total Cell Count [1]: 143
Population Apoptotic (%) [2]: 48%
Population Fragmented Nuclei (%) [2]: 25%
Population Healthy Nuclei (%) [2]: 52%
Population Hoechst High Intensity Objects (%) [2]: 0%
Population Membrane Permeable-Phenotype (%) [2]: 8%
Population Mitochondria Different-Phenotype (%) [2]: 2%
Population Mitotic Cells (%) [2]: 51%
Population Normal (%) [2]: 99%
Population Pyknosed Nuclei (%) [2]: 21%
Population Tubulin-Different-Phenotype (%) [2]: 47%
Total Cell Count [2]: 137
Population Apoptotic (%) [3]: 70%
Population Fragmented Nuclei (%) [3]: 16%
Population Healthy Nuclei (%) [3]: 70%
Population Hoechst High Intensity Objects (%) [3]: 4%
Population Membrane Permeable-Phenotype (%) [3]: 0%
Population Mitochondria Different-Phenotype (%) [3]: 12%
Population Mitotic Cells (%) [3]: 29%
Population Normal (%) [3]: 95%
Population Pyknosed Nuclei (%) [3]: 13%
Population Tubulin-Different-Phenotype (%) [3]: 41%
Total Cell Count [3]: 133
Population Apoptotic (%) [4]: 40%
Population Fragmented Nuclei (%) [4]: 31%
Population Healthy Nuclei (%) [4]: 48%
Population Hoechst High Intensity Objects (%) [4]: 2%
Population Membrane Permeable-Phenotype (%) [4]: 1%
Population Mitochondria Different-Phenotype (%) [4]: 10%
Population Mitotic Cells (%) [4]: 60%
Population Normal (%) [4]: 97%
Population Pyknosed Nuclei (%) [4]: 20%
Population Tubulin-Different-Phenotype (%) [4]: 59%
Total Cell Count [4]: 125
Population Apoptotic (%) [5]: 57%
Population Fragmented Nuclei (%) [5]: 14%
Population Healthy Nuclei (%) [5]: 76%
Population Hoechst High Intensity Objects (%) [5]: 2%
Population Membrane Permeable-Phenotype (%) [5]: 0%
Population Mitochondria Different-Phenotype (%) [5]: 6%
Population Mitotic Cells (%) [5]: 42%
Population Normal (%) [5]: 97%
Population Pyknosed Nuclei (%) [5]: 9%
Population Tubulin-Different-Phenotype (%) [5]: 20%
Total Cell Count [5]: 155
Population Apoptotic (%) [6]: 38%
Population Fragmented Nuclei (%) [6]: 28%
Population Healthy Nuclei (%) [6]: 52%
Population Hoechst High Intensity Objects (%) [6]: 0%
Population Membrane Permeable-Phenotype (%) [6]: 5%
Population Mitochondria Different-Phenotype (%) [6]: 5%
Population Mitotic Cells (%) [6]: 61%
Population Normal (%) [6]: 100%
Population Pyknosed Nuclei (%) [6]: 18%
Population Tubulin-Different-Phenotype (%) [6]: 40%
Total Cell Count [6]: 140
Population Apoptotic (%) [7]: 61%
Population Fragmented Nuclei (%) [7]: 23%
Population Healthy Nuclei (%) [7]: 64%
Population Hoechst High Intensity Objects (%) [7]: 1%
Population Membrane Permeable-Phenotype (%) [7]: 0%
Population Mitochondria Different-Phenotype (%) [7]: 12%
Population Mitotic Cells (%) [7]: 38%
Population Normal (%) [7]: 98%
Population Pyknosed Nuclei (%) [7]: 11%
Population Tubulin-Different-Phenotype (%) [7]: 36%
Total Cell Count [7]: 159
Population Apoptotic (%) [8]: 50%
Population Fragmented Nuclei (%) [8]: 20%
Population Healthy Nuclei (%) [8]: 68%
Population Hoechst High Intensity Objects (%) [8]: 2%
Population Membrane Permeable-Phenotype (%) [8]: 4%
Population Mitochondria Different-Phenotype (%) [8]: 8%
Population Mitotic Cells (%) [8]: 50%
Population Normal (%) [8]: 97%
Population Tubulin-Different-Phenotype (%) [8]: 61%
Total Cell Count [8]: 107
Population Apoptotic (%) [9]: 69%
Population Fragmented Nuclei (%) [9]: 17%
Population Healthy Nuclei (%) [9]: 74%
Population Hoechst High Intensity Objects (%) [9]: 2%
Population Membrane Permeable-Phenotype (%) [9]: 0%
Population Mitochondria Different-Phenotype (%) [9]: 5%
Population Mitotic Cells (%) [9]: 30%
Population Normal (%) [9]: 97%
Population Pyknosed Nuclei (%) [9]: 8%
Population Tubulin-Different-Phenotype (%) [9]: 23%
Total Cell Count [9]: 162
Population Apoptotic (%) [10]: 64%
Population Fragmented Nuclei (%) [10]: 36%
Population Healthy Nuclei (%) [10]: 53%
Population Hoechst High Intensity Objects (%) [10]: 4%
Population Membrane Permeable-Phenotype (%) [10]: 5%
Population Mitochondria Different-Phenotype (%) [10]: 2%
Population Mitotic Cells (%) [10]: 35%
Population Normal (%) [10]: 95%
Population Pyknosed Nuclei (%) [10]: 9%
Population Tubulin-Different-Phenotype (%) [10]: 40%
Total Cell Count [10]: 147
Population Apoptotic (%) [11]: 73%
Population Fragmented Nuclei (%) [11]: 21%
Population Healthy Nuclei (%) [11]: 65%
Population Hoechst High Intensity Objects (%) [11]: 2%
Population Membrane Permeable-Phenotype (%) [11]: 0%
Population Mitochondria Different-Phenotype (%) [11]: 9%
Population Mitotic Cells (%) [11]: 26%
Population Normal (%) [11]: 97%
Population Pyknosed Nuclei (%) [11]: 13%
Population Tubulin-Different-Phenotype (%) [11]: 45%
Total Cell Count [11]: 150
Population Apoptotic (%) [12]: 60%
Population Fragmented Nuclei (%) [12]: 32%
Population Healthy Nuclei (%) [12]: 62%
Population Hoechst High Intensity Objects (%) [12]: 5%
Population Membrane Permeable-Phenotype (%) [12]: 4%
Population Mitochondria Different-Phenotype (%) [12]: 13%
Population Mitotic Cells (%) [12]: 40%
Population Normal (%) [12]: 94%
Population Pyknosed Nuclei (%) [12]: 4%
Population Tubulin-Different-Phenotype (%) [12]: 44%
Total Cell Count [12]: 116
